# Measured values of several laboratories.
# Protocols differ between the studies behind these lines.
SMILES,test system,setting,endpoint,value
O=C(NCCN1CCCC1)c1cc(-c2ccc(CN3CCOCC3)cc2)nc2ccc(F)cc12,"male beagle dog, blood","intravenous, 1 mg/kg",Vd,30 L/kg
C=CC(=O)Nc1cc(Nc2nccc(Nc3cc(Cl)c(F)cc3C(C)(C)O)n2)c(OC)cc1N1CC[C@@H](N(C)C)C1,"beagle dog, plasma","intravenous, 1 mg/kg",Vd,29.5 L/kg
Oc1c(-n2ccnn2)cnn1-c1cc(N2CCOCC2)ncn1,"female dog, plasma","intravenous, 3 mg/kg",Vd,0.78 L/kg
CN1CCC(c2ccccc2CC(C)(C)Nc2nc(N3CCOCC3)nc(-n3c(C(F)F)nc4ccccc43)n2)CC1,"dog, plasma","intravenous, 2 mg/kg, single dose",Vd,9.7 L/kg
Cc1nnc2sc(C(=O)NCc3ccc(-c4cccnc4F)cc3)c(N)c2c1C,"dog, plasma",intravenous,Vd,0.7 L/kg
COc1ccnc(CNC(=O)c2cn(Cc3ccc(Cn4ccccc4=O)cc3)nc2C(F)(F)F)c1F,"male beagle dog, plasma","intravenous, 1 mg/kg",Vd,< 1 L
CCn1c(=O)c(-c2cc(NC(=O)Nc3ccccc3)c(F)cc2Br)cc2cnc(NC)cc21,"beagle dog, plasma","oral, 5 mg/kg, single dose",Vd/F,12.7 L/kg
CC[C@@H]1CN(C(=O)NCC(F)(F)F)C[C@@H]1c1cnc2cnc3[nH]ccc3n12,"beagle dog, plasma","oral, 1 mg/kg, single dose",Vd/F,29.1 L/kg
COCc1nn(Cc2ccc(Cn3ccccc3=O)cc2)cc1C(=O)NCc1nccc(OC)c1F,"male beagle dog, plasma","intravenous, 1 mg/kg",Vd,< 1 L
